# ChEMBL document CHEMBL1136045, “Synthesis, in vitro receptor binding, and in vivo evaluation of fluorescein and carbocyanine peptide-based optical contrast agents” (J Med Chem, 2002)
# Biological target: Gastrin-releasing peptide receptor (Rattus norvegicus, UniProt P52500)
# Assay: In vitro binding affinity of [111In]DTPA-[Y4]-bombesin to bombesin receptor in the rat pancreatic acinar cell line, AR42J
# Method in brief: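 Competition binding on AR42-J rat pancreatic acinar cell membranes (~50 μg/well) with the tracer [111In]-DTPA-[P1,Y4]-bombesin and increasing concentrations of cold competitor. Buffer was 50 mM Tris-HCl pH 7.4, 5 mM MgCl2, 0.2 mg/mL BSA. Incubation 90 min at room temperature, then filtration and washing. Bound radioactivity was gamma-counted, and IC50 came from a four-parameter fit.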
# Gastrin-releasing peptide receptor, sequence (P52500 whole entry): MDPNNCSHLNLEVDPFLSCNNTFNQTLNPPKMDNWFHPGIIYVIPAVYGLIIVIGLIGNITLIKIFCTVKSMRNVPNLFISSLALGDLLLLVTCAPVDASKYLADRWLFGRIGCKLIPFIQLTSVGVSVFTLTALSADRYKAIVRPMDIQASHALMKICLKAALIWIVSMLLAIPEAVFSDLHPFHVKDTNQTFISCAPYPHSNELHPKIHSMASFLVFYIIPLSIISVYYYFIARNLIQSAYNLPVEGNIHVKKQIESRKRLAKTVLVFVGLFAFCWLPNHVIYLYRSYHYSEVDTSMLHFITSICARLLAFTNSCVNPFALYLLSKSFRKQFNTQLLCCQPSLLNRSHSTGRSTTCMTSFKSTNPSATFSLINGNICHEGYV
row,SMILES,IC50
1,CSCC[C@H](NC(=O)[C@H](CC(C)C)NC(=O)[C@H](Cc1c[nH]cn1)NC(=O)CNC(=O)[C@@H](NC(=O)[C@H](C)NC(=O)[C@H](Cc1c[nH]c2ccccc12)NC(=O)[C@H](CCC(N)=O)NC(=O)[C@H](CC(N)=O)NC(=O)CNC(=O)[C@H](Cc1ccc(O)cc1)NC(=O)[C@H](CCCN=C(N)N)NC(=O)[C@H](CCC(N)=O)NC(=O)[C@@H]1CCCN1C(=O)CN(CCN(CCN(CC(=O)O)CC(=O)O)CC(=O)O)CC(=O)O)C(C)C)C(N)=O,4.7 nM
2,CSCC[C@H](NC(=O)[C@H](CC(C)C)NC(=O)[C@H](Cc1c[nH]cn1)NC(=O)CNC(=O)[C@@H](NC(=O)[C@H](C)NC(=O)[C@H](Cc1c[nH]c2ccccc12)NC(=O)[C@H](CCC(N)=O)NC(=O)CNC(=O)[C@H](CO)NC(=O)CNC(=O)[C@@H](N)CCCCNC(=S)Nc1ccc2c(c1)C(=O)OC21c2ccc(O)cc2Oc2cc(O)ccc21)C(C)C)C(N)=O,9.6 nM
3,CSCC[C@H](NC(=O)[C@H](CC(C)C)NC(=O)[C@H](Cc1c[nH]cn1)NC(=O)CNC(=O)[C@@H](NC(=O)[C@H](C)NC(=O)[C@H](Cc1c[nH]c2ccccc12)NC(=O)[C@H](CCC(N)=O)NC(=O)[C@H](CCCCN)NC(=S)Nc1ccc2c(c1)C(=O)OC21c2ccc(O)cc2Oc2cc(O)ccc21)C(C)C)C(N)=O,5.8 nM
4,CSCC[C@H](NC(=O)[C@H](CC(C)C)NC(=O)[C@H](Cc1c[nH]cn1)NC(=O)CNC(=O)[C@@H](NC(=O)[C@H](C)NC(=O)[C@H](Cc1c[nH]c2ccccc12)NC(=O)[C@H](CCC(N)=O)NC(=O)[C@@H](N)CCCCNC(=O)CN(CCN(CCN(CC(=O)O)CC(=O)O)CC(=O)O)CC(=O)O)C(C)C)C(N)=O,4.8 nM
5,CSCC[C@H](NC(=O)[C@H](CC(C)C)NC(=O)[C@H](Cc1c[nH]cn1)NC(=O)CNC(=O)[C@@H](NC(=O)[C@H](C)NC(=O)[C@H](Cc1c[nH]c2ccccc12)NC(=O)[C@H](CCC(N)=O)NC(=O)[C@H](CCCCN)NC(=O)CN(CCN(CCN(CC(=O)O)CC(=O)O)CC(=O)O)CC(=O)O)C(C)C)C(N)=O,410 nM
6,CSCC[C@H](NC(=O)[C@H](CC(C)C)NC(=O)[C@H](Cc1c[nH]cn1)NC(=O)CNC(=O)[C@@H](NC(=O)[C@H](C)NC(=O)[C@H](Cc1c[nH]c2ccccc12)NC(=O)[C@H](CCC(N)=O)NC(=S)Nc1ccc2c(c1)C(=O)OC21c2ccc(O)cc2Oc2cc(O)ccc21)C(C)C)C(N)=O,3.2 nM
7,CSCC[C@H](NC(=O)[C@H](CC(C)C)NC(=O)[C@H](Cc1c[nH]cn1)NC(=O)CNC(=O)[C@@H](NC(=O)[C@H](C)NC(=O)[C@H](Cc1c[nH]c2ccccc12)NC(=O)[C@H](CCC(N)=O)NC(=O)[C@@H](N)CCCCNC(=S)Nc1ccc2c(c1)C(=O)OC21c2ccc(O)cc2Oc2cc(O)ccc21)C(C)C)C(N)=O,5.7 nM
8,CSCC[C@H](NC(=O)[C@H](CC(C)C)NC(=O)[C@H](Cc1c[nH]cn1)NC(=O)CNC(=O)[C@@H](NC(=O)[C@H](C)NC(=O)[C@H](Cc1c[nH]c2ccccc12)NC(=O)[C@H](CCC(N)=O)NC(=O)CNC(=O)[C@H](CO)NC(=O)CNC(=O)[C@@H](N)CCCCN)C(C)C)C(N)=O,4.8 nM
9,CSCC[C@H](NC(=O)[C@H](CC(C)C)NC(=O)[C@H](Cc1c[nH]cn1)NC(=O)CNC(=O)[C@@H](NC(=O)[C@H](C)NC(=O)[C@H](Cc1c[nH]c2ccccc12)NC(=O)[C@H](CCC(N)=O)NC(=O)CNC(=O)[C@H](CO)NC(=O)CNC(=O)[C@H](CCCCN)NC(=S)Nc1ccc2c(c1)C(=O)OC21c2ccc(O)cc2Oc2cc(O)ccc21)C(C)C)C(N)=O,15.6 nM
10,CSCC[C@H](NC(=O)[C@H](CC(C)C)NC(=O)[C@H](Cc1c[nH]cn1)NC(=O)CNC(=O)[C@@H](NC(=O)[C@H](C)NC(=O)[C@H](Cc1c[nH]c2ccccc12)NC(=O)[C@H](CCC(N)=O)NC(=O)CNC(=O)[C@H](CO)NC(=O)CNC(=S)Nc1ccc2c(c1)C(=O)OC21c2ccc(O)cc2Oc2cc(O)ccc21)C(C)C)C(N)=O,9.2 nM
11,CSCC[C@H](NC(=O)[C@H](CC(C)C)NC(=O)[C@H](Cc1cnc[nH]1)NC(=O)CNC(=O)[C@@H](NC(=O)[C@H](C)NC(=O)[C@H](Cc1c[nH]c2ccccc12)NC(=O)[C@@H](N)CCC(N)=O)C(C)C)C(N)=O,28.3 nM
12,CSCC[C@H](NC(=O)[C@H](CC(C)C)NC(=O)[C@H](Cc1c[nH]cn1)NC(=O)CNC(=O)[C@@H](NC(=O)[C@H](C)NC(=O)[C@H](Cc1c[nH]c2ccccc12)NC(=O)[C@H](CCC(N)=O)NC(=O)CNC(=O)[C@H](CO)NC(=O)CN)C(C)C)C(N)=O,7.6 nM
13,CSCC[C@H](NC(=O)[C@H](CC(C)C)NC(=O)[C@H](Cc1c[nH]cn1)NC(=O)CNC(=O)[C@@H](NC(=O)[C@H](C)NC(=O)[C@H](Cc1c[nH]c2ccccc12)NC(=O)[C@H](CCC(N)=O)NC(=O)[C@@H](N)CCCCN)C(C)C)C(N)=O,10.5 nM
14,CSCC[C@H](NC(=O)[C@H](CC(C)C)NC(=O)[C@H](Cc1c[nH]cn1)NC(=O)CNC(=O)[C@@H](NC(=O)[C@H](C)NC(=O)[C@H](Cc1c[nH]c2ccccc12)NC(=O)[C@H](CCC(N)=O)NC(=O)CNC(=O)[C@H](CO)NC(=O)CNC(=O)[C@H](CCCCNC(=S)Nc1ccc2c(c1)C(=O)OC21c2ccc(O)cc2Oc2cc(O)ccc21)NC(=S)Nc1ccc2c(c1)C(=O)OC21c2ccc(O)cc2Oc2cc(O)ccc21)C(C)C)C(N)=O,20.5 nM
15,CSCC[C@H](NC(=O)[C@H](CC(C)C)NC(=O)[C@H](Cc1c[nH]cn1)NC(=O)CNC(=O)[C@@H](NC(=O)[C@H](C)NC(=O)[C@H](Cc1c[nH]c2ccccc12)NC(=O)[C@H](CCC(N)=O)NC(=O)[C@H](CCCCNC(=O)CN(CCN(CCN(CC(=O)O)CC(=O)O)CC(=O)O)CC(=O)O)NC(=O)CN(CCN(CCN(CC(=O)O)CC(=O)O)CC(=O)O)CC(=O)O)C(C)C)C(N)=O,240 nM
16,CSCC[C@H](NC(=O)[C@H](CC(C)C)NC(=O)[C@H](Cc1c[nH]cn1)NC(=O)CNC(=O)[C@@H](NC(=O)[C@H](C)NC(=O)[C@H](Cc1c[nH]c2ccccc12)NC(=O)[C@H](CCC(N)=O)NC(=O)[C@H](CCCCNC(=O)CN(CCN(CCN(CC(=O)O)CC(=O)O)CC(=O)O)CC(=O)O)NC(=S)Nc1ccc2c(c1)C(=O)OC21c2ccc(O)cc2Oc2cc(O)ccc21)C(C)C)C(N)=O,20 nM
17,CSCC[C@H](NC(=O)[C@H](CC(C)C)NC(=O)[C@H](Cc1c[nH]cn1)NC(=O)CNC(=O)[C@@H](NC(=O)[C@H](C)NC(=O)[C@H](Cc1c[nH]c2ccccc12)NC(=O)[C@H](CCC(N)=O)NC(=O)[C@H](CCCCNC(=S)Nc1ccc2c(c1)C(=O)OC21c2ccc(O)cc2Oc2cc(O)ccc21)NC(=O)CN(CCN(CCN(CC(=O)O)CC(=O)O)CC(=O)O)CC(=O)O)C(C)C)C(N)=O,276 nM
18,CSCC[C@H](NC(=O)[C@H](CC(C)C)NC(=O)[C@H](Cc1c[nH]cn1)NC(=O)CNC(=O)[C@@H](NC(=O)[C@H](C)NC(=O)[C@H](Cc1c[nH]c2ccccc12)NC(=O)[C@H](CCC(N)=O)NC(=O)[C@H](CCCCNC(=S)Nc1ccc2c(c1)C(=O)OC21c2ccc(O)cc2Oc2cc(O)ccc21)NC(=S)Nc1ccc2c(c1)C(=O)OC21c2ccc(O)cc2Oc2cc(O)ccc21)C(C)C)C(N)=O,9.5 nM
19,CSCC[C@H](NC(=O)[C@H](CC(C)C)NC(=O)[C@H](Cc1c[nH]cn1)NC(=O)CNC(=O)[C@@H](NC(=O)[C@H](C)NC(=O)[C@H](Cc1c[nH]c2ccccc12)NC(=O)[C@H](CCC(N)=O)NC(=O)[C@H](CCCCNC(=O)CN1CCN(CC(=O)O)CCN(CC(=O)O)CCN(CC(=O)O)CC1)NC(=S)Nc1ccc2c(c1)C(=O)OC21c2ccc(O)cc2Oc2cc(O)ccc21)C(C)C)C(N)=O,15 nM
